# FLuc stim CS: affects firefly luciferase, flagging false hits in luciferase stimulation screens; AID 1027; ATPlite luciferase biochemical, luminescence, 10 min; 0 = ATP-free wells, 1 = DMSO control; 200,000 tested, under 10 active; activation factor at 10 µM;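 active means luciferase activation factor, scaled between plate controls, of at least 2 with compound at 10 µM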
# Target sequence (P08659 whole entry, looked up): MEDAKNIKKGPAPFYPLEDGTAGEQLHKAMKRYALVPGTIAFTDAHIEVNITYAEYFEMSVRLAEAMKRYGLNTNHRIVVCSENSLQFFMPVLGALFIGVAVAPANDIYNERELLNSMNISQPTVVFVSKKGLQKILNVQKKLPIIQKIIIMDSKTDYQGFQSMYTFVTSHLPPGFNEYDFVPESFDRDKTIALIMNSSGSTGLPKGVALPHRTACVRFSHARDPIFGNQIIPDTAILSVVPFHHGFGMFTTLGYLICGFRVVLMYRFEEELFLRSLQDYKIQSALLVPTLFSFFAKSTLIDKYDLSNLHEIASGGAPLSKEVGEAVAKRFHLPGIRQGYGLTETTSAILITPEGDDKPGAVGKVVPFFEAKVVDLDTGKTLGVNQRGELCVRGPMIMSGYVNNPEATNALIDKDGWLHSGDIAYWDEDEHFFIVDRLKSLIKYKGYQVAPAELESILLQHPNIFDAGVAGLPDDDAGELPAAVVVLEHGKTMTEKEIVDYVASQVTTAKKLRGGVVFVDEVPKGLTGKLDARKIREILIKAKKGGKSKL
#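 assay system = Luciferase/luciferin detection reagent, cell-free biochemical luciferase assay | also added = ATP substrate | times = 10 min post-reagent at room temperature | measured by = luminescence from luciferase reaction | measure = luciferase activation, seen as luminescence increase over controls | benchmarks = low control with PBS replacing ATP, high control enzyme plus ATP without compound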
# NF-kB neuron act: compounds increasing NF-kB expression in human neuronal cells | NF-kB reporter expression; active compounds read high | fold change at 12.5 µM | hit rate 1.6% among 190,000 | AID 1239; in the data active means fold change above about 3.3
# APP 5'UTR act: APP 5'UTR luciferase reporter activation; hit rate 1% among 190,000; activation, % at 2 µM; SH-SY5Y APP 5'UTR luciferase reporter, luminescence; zero percent = DMSO vehicle wells;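 active means activation above a set limit, based on mean plus 3 SD of controls, cut at about 140% in these data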
# FLuc inhib CS: inhibits firefly luciferase, flagging false hits in luciferase inhibition screens; P08659; ATPLite firefly luciferase biochemical luminescence, 10 min; inhibition, % at 10 µM; hit rate 1.5% among 200,000;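 active means inhibition above about 50% when tested at 10 µM, limit read from the data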
# PPC-1+TRAIL kill: kills PPC-1 cancer cells in the presence of TRAIL; PPC-1 cells + TRAIL, ATPLite viability luminescence; cell killing (% activity), % at 4 µM or 5 µM; hit rate 0.41% among 220,000; AID 1443;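 active means cell killing above 50% in the first pass at 4 µM, then a duplicate retest at 5 µM averaging 50% or more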
# C8 TRAIL sens: caspase-8 TRAIL sensitization. NB7+C8 cells + TRAIL, ATPlite viability luminescence. inhibition (viability loss, TRAIL sensitization), % at 10 µM. hit rate 1% among 360,000;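 active means compounds causing at least 50% loss of cell viability in the single-dose screen, relative to plate controls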
# Numbers stand for hits; n = inactive; x = no result shown; ! = not confirmed by another sample. An excerpt weighted towards active compounds, which were near 2.2% of everything screened.
SMILES,FLuc stim CS,NF-kB neuron act,APP 5'UTR act,FLuc inhib CS,PPC-1+TRAIL kill,C8 TRAIL sens
O=C(OCc1ccccc1)c1ccc(NCc2cc(O)ccc2O)cc1,x,x,x,x,x,90
CC(=O)Nc1ccc(S(=O)(=O)N(C)c2ccccc2)cc1,n,n,n,n,n,n
Brc1ccc2nc(C3CCCCC3)c(CC3CCCCC3)n2c1,x,x,x,x,x,n
Cc1ccc(NC(=O)CN(C)C(=O)COc2cccc3cccnc23)cc1,n,n,n,n,n,n
O=C(Nc1nnc(-c2ccccc2Cl)o1)c1ccco1,n,n,n,65.9,n,n
CCOC(=O)c1csc(NC(=O)c2ccccc2)n1,n,3.6,144,n,n,n
O=C(Nc1nc2ccccc2[nH]1)c1ccc(Cl)cc1,x,x,x,x,x,87.0
Cc1cccc(-c2nsc(SCC(=O)N3CCCC3)n2)c1,n,3.9,n,n,n,n
CCc1cc(CNC(=O)C2CCC(=O)N(Cc3ccccc3F)C2)on1 (stereo unspecified),x,x,x,x,x,n
CC(C)c1ccc(NC(=O)Nc2nc(C(N)CCc3ccccc3)cs2)cc1 (stereo unspecified),x,x,x,x,x,95
Cc1ccc(C(=O)Nc2ccc(O)cc2C(=O)O)cc1,n,n,n,59,n,n
C/C(=N\NC(=O)c1cccc(S(=O)(=O)N2CCOCC2)c1)c1ccc(OCC(=O)N(C)C)cc1,x,x,x,x,x,n
COc1cc(C(=O)NCC(c2ccco2)N2CCOCC2)cc(OC)c1OC (stereo unspecified),x,x,x,x,x,n
CCCNS(=O)(=O)c1cccc(C(=O)NNC(=O)c2cc(C)oc2C)c1,x,x,x,x,x,n
O=C(N/N=C/c1ccccn1)c1ccc([N+](=O)[O-])cc1,n,n,n,67,n,n
COc1ccc(Oc2c(Cl)cnn(-c3ccc(F)cc3)c2=O)cc1,n,n,n,n,n,87
S=c1[nH]nc(-c2ccccc2)n1/N=C/c1ccc(-c2ccccc2Cl)o1,n,4.54,n,n,n,n
Cc1occc1C(=O)Nc1ccc2c(c1)CCC2,n,4.66,143.8,n,n,n
CC1CCC(NC(=O)CCN2C(=O)C3C4C=CC(C4)C3C2=O)CC1 (stereo unspecified),x,x,x,x,x,n
O=C(NCc1ccco1)c1cc(-c2cccs2)on1,n,5.18,n,n,n,n
CCOc1ccc(-n2c(SCC(=O)N3CCc4ccccc43)nnc2-c2c[nH]c3ccccc23)cc1,n,n,n,n,n,n
O=C1C(C=Nc2ccccc2O)=C(O)c2ccccc21,n,5,n,85,n,n
CCn1cc(C2=NC(C(C)C)CO2)c2ccccc21 (stereo unspecified),n,n,n,n,n,n
Cc1cccc(NC(=O)CSc2nnc(-c3ccccc3Br)o2)c1C,n,n,n,n,n,n
O=C1C=C(OCCF)CC(c2cccc([N+](=O)[O-])c2)O1 (stereo unspecified),x,x,x,x,x,n
SMILES,FLuc stim CS,NF-kB neuron act,APP 5'UTR act,FLuc inhib CS,PPC-1+TRAIL kill,C8 TRAIL sens
O=C(Nc1ccc(S(=O)(=O)N2CCCCCC2)cc1)c1ccco1,n,3.82,n,n,n,n
NC(=O)c1nnn(-c2nonc2N)c1-c1ccc([N+](=O)[O-])cc1,n,n,n,n,n,n
COc1cccc(-c2nc3sc4c(c3c(=O)[nH]2)CCCCC4)c1,n,n,184,n,n,n
CN1CCN(Cc2nc3ccccc3c(=O)n2Cc2nc(-c3ccc4ccccc4c3)cs2)CC1,n,16,n,n,n,77!
COc1ccc(N/C=C\C(=O)c2ccc3c(c2)OCO3)cc1OC,n,n,n,59.7,n,n
COc1ccc(C(=O)Nc2ccccc2C(=O)N/N=C/c2ccco2)cc1,n,n,n,96.9,n,84.0
COCCNc1nc(-c2cc3ccccc3o2)cs1,n,8.1,180,62,n,n
Oc1ccc(CN2CCc3ccccc3C2)c2cccnc12,n,5.2,n,n,n,n
O=c1c2ccccc2nnn1CSc1ccccc1,n,4.3,158,n,n,n
COc1ccc2c(=O)c(-c3ccccc3)coc2c1,n,7.31,158.4,69.6,n,n
COc1ccc(/C(C)=N/Nc2nncc3ccccc23)cc1,x,x,x,x,x,60
Cc1cnc(NC(=O)c2nn(C)cc2[N+](=O)[O-])s1,n,n,n,n,n,n
COc1ccc(C[C@H](C)NC[C@@H](O)c2ccc(O)c(NC=O)c2)cc1,x,x,x,x,x,n
COc1ccc(NC(=O)c2cc3ccccn3n2)cc1,n,6,149,80,n,n
COC(=O)C/C(C)=N/Nc1ccc(S(=O)(=O)N2CCCC2)cc1[N+](=O)[O-],n,n,n,n,n,n
CCCc1cc(C(=O)Nc2ccc(CC)cc2)no1,x,x,x,x,x,n
COc1ccc(-c2cn3ccccc3n2)cc1OC,n,n,n,77,n,60
CCCN1CCN(S(=O)(=O)c2c(C)[nH]c(C)c2C(=O)N2CCCCC2)CC1,x,x,x,x,x,n
COc1ccccc1NC(=O)NNC(=O)C(C)Oc1ccc2ccccc2c1 (stereo unspecified),x,x,x,x,x,n
Cn1c(C(=O)NCc2ccccn2)cc2c(=O)n3ccccc3nc21,n,n,n,51,n,n
O=c1[nH]c(C2CC2)nc2sc3c(c12)CCCC3,n,x,n,n,n,n
O=C(Cc1ccc(Br)cc1)Nc1ccc2[nH]ncc2c1,x,x,x,x,x,n
Cc1cnc(C(=O)Nc2ccc3c(c2)CCC3)cn1,n,7.44,163.3,n,n,n
COc1c(/C=N/NC(=O)c2ccccc2O)c(CCN(C)C(C)=O)cc2c1OCO2,n,n,n,85,n,n
COc1cc(C)c(CN2CCN(C(C)C(=O)NC(C)c3ccccc3)CC2)cc1OC (stereo unspecified),x,x,x,x,x,n
SMILES,FLuc stim CS,NF-kB neuron act,APP 5'UTR act,FLuc inhib CS,PPC-1+TRAIL kill,C8 TRAIL sens
Cc1ccc(-c2cn3cccc(C)c3n2)cc1,n,7.7,154,69,n,n
Cc1cc(C)c(S(=O)(=O)N2CCN(C(=O)C(C)Cn3cncn3)CC2)c(C)c1 (stereo unspecified),x,x,x,x,x,n
Cc1cccc(/C(N)=N/OC(=O)c2cccnc2)c1,n,n,148.7,64.5,n,n
O=C(Nc1ccccn1)c1ccc([N+](=O)[O-])o1,n,4.3,n,n,n,n
Cc1nc(NC(=O)c2csc3ccccc23)sc1C,n,7.52,150.9,n,n,n
O=C(NCc1ccco1)c1cc(-c2ccccc2)on1,n,4.46,n,n,n,n
Cc1ccc(-c2nnc(-c3cccc(Br)c3)o2)cc1,n,3.67,n,n,n,n
CC(=O)c1cccc(NC(=O)c2cc(-c3ccco3)on2)c1,x,x,x,x,x,n
Cc1nc(SCC(=O)Nc2nccs2)c(C#N)c(C)c1C,x,x,x,x,x,80
Cc1ccc(-n2nc3c(c2NC(=O)C(C)C)CS(=O)(=O)C3)c(C)c1,x,x,x,x,x,n
CCN(CC)S(=O)(=O)c1ccc(NC(=O)COC(=O)CNS(=O)(=O)/C=C/c2ccccc2)cc1,n,n,n,n,n,n
CCOC(=O)c1ccc2c(c1)nc(-c1ccccn1)n2CC,x,x,x,x,x,56
O=C(c1cc(-c2ccc3c(c2)OCO3)on1)N1CCOCC1,n,n,n,70,n,n
CN(C)c1ccc(/C=C(\Cl)c2nc3ccccc3s2)cc1,n,n,n,64,n,n
